From ChEMBL document CHEMBL4321820, “Identification and Optimization of Mechanism-Based Fluoroallylamine Inhibitors of Lysyl Oxidase-like 2/3” (J Med Chem, 2019)
Calls of active or inactive are those of the source. No cut-off for these calls is given here.

Assays:
[1] = molecular target: T1, Lysyl oxidase homolog 2 (Homo sapiens) (UniProt Q9Y4K0); assay: Substrate competitive inhibition of recombinant human C-terminal His-tagged […] (1-774 residues) expressed in mouse myeloma cells using different concentrations of putrescine as substrate preincubated with enzyme for 30 mins followed by substrate addition and measured every 2.5 mins for 30 mins by substrate competition based Amplex-Red oxidation assay
T1 sequence (whole entry): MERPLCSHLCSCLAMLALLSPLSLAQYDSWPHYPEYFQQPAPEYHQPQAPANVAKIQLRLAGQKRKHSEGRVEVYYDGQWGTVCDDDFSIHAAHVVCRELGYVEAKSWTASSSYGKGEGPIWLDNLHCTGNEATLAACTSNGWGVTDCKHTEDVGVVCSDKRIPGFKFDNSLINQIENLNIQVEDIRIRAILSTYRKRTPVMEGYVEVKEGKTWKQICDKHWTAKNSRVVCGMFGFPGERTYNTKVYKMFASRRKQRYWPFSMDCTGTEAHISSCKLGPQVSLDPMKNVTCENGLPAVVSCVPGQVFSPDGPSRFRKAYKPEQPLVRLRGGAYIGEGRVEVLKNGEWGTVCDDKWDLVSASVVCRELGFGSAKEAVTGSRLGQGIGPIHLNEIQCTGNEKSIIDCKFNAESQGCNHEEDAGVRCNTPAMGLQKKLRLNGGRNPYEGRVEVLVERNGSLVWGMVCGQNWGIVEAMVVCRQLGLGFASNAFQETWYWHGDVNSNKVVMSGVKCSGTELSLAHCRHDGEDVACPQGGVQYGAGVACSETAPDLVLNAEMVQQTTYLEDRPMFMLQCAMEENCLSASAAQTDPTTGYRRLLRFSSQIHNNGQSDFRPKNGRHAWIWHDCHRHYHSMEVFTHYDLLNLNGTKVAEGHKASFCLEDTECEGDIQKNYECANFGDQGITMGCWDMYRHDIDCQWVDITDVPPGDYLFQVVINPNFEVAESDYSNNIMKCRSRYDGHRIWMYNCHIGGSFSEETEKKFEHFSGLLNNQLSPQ
Summary of the method: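 Recombinant LOXL2 incubated with inhibitor plus a range of putrescine concentrations before the reaction mix was added (120 µM Amplex Red, 1.5 U/mL HRP). Buffer was 1.2 M urea, 50 mM sodium borate, pH 8.2. Fluorescence (ex 565/em 590 nm) read every 2.5 min for 30 min at 37 °C.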

Homo sapiens = organism: Homo sapiens; assay: Displacement of [3H]PK11195 from human recombinant peripheral benzodiazepine receptor at 10 uM incubated for 15 mins by scintillation counting method
Summary of the method: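 Single-concentration screen at 10 µM in a panel of 119 enzyme and receptor targets under standard conditions; >50% inhibition of radioligand binding counted as a hit.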

[2] = Selectivity index, ratio of IC50 for recombinant human C-terminal His-tagged […] (1-774 residues) expressed in mouse myeloma cells to IC50 for LOX in bovine aorta
[3] = molecular target: T1, Lysyl oxidase homolog 2 (Homo sapiens); assay: Inhibition of recombinant human LOXL2 assessed as inhibition of collagen cross linking compound replenishment for 5 days and measured on day 7 by UPLC-ESI-MS/MS analysis
[4] = molecular target: T1, Lysyl oxidase homolog 2 (Homo sapiens); assay: Time-dependent inhibition of recombinant human C-terminal His-tagged […] (1-774 residues) expressed in mouse myeloma cells assessed as inactivation constant using putrescine as substrate by kitz-wilson plot analysis
Summary of the method: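 Recombinant human LOXL2 preincubated with inhibitor for varying times at 37 °C, then 5 mM putrescine added with 120 µM Amplex Red and 1.5 U/mL HRP. Buffer was 1.2 M urea, 50 mM sodium borate, pH 8.2. Fluorescence read every 2.5 min for 30 min. Apparent Ki and kinact derived by Kitz–Wilson analysis.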

[5] = molecular target: T1, Lysyl oxidase homolog 2 (Homo sapiens); assay: Irreversible inhibition of recombinant human C-terminal His-tagged […] (1-774 residues) expressed in mouse myeloma cells assessed as maximal inhibition at 30XIC50 incubated for 60 mins followed by 100-fold dilution prior to addition of putrescine as substrate and measured after 30 mins by jump dilution assay based Amplex-Red oxidation assay relative to control
Summary of the method: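 LOXL2 soaked 60 min at 37 °C with inhibitor at 30× IC50. Diluted 50-fold in assay buffer (1.2 M urea, 50 mM borate, pH 8.2), then 1:2 with reaction mix of Amplex Red 120 µM, HRP 1.5 U/mL and putrescine. Read out 30 min after substrate addition (ex 565/em 590, 37 °C). Percent activity followed over time after dilution.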

[6] = molecular target: T1, Lysyl oxidase homolog 2 (Homo sapiens); assay: (§1) Inhibition of recombinant human C-terminal His-tagged […] (1-774 residues) expressed in mouse myeloma cells at 10XIC50 preincubated with bound enzyme for 30 mins followed by drug wash-out and later incubated with putrescine substrate and measured after 30 mins by Amplex-Red oxidation assay; format: cell-based
[7] = molecular target: T2, Amine oxidase [copper-containing] 3 (Homo sapiens, UniProt Q16853); assay: Substrate activity at recombinant human SSAO assessed as compound oxidation by measuring oxidative turnover at 30 uM measured for 40 mins by horseradish peroxidase-coupled amplex red reagent-based fluorometric assay relative to DMSO; format: ADME
T2 sequence (Q16853 whole entry): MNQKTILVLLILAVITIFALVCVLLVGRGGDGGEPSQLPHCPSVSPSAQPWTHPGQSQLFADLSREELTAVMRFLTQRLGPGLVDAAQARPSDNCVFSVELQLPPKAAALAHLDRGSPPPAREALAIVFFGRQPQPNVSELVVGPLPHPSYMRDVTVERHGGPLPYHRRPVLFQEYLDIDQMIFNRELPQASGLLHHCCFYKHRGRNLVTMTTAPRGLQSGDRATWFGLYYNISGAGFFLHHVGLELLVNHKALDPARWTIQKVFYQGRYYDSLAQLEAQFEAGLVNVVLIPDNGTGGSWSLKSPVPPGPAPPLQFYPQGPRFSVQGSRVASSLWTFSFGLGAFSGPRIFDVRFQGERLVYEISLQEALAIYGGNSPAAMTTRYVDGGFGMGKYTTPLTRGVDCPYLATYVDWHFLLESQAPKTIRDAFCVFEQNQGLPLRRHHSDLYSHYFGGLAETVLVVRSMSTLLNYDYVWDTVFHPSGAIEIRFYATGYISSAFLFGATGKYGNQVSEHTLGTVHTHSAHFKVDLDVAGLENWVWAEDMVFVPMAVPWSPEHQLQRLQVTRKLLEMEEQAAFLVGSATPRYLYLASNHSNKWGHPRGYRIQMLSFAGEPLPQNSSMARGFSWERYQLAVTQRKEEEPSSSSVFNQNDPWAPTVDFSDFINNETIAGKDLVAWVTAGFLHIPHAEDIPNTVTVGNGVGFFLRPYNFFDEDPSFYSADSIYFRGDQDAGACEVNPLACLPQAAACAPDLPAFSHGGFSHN
Summary of the method: (§2)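 Compound oxidation measured without substrate by peroxidase-coupled fluorometric read-out of resorufin formation over 40 min at 37 °C in HEPES buffer. Amplex Red 20 µM, HRP 4 U/ml, test compound at final 30 µM. Enzyme source was human recombinant SSAO or AOC4 from diluted dog serum. Benzylamine at 600 µM served as positive control. Signal is expressed relative to DMSO-only background, so a value near 1 means no turnover.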

Lysyl oxidase homolog 2 [8] = molecular target: T3, Lysyl oxidase homolog 2 (Homo sapiens, UniProt Q9Y4K0); assay: Inhibition of recombinant human C-terminal His-tagged […] (1-774 residues) expressed in mouse myeloma cells using putrescine as substrate preincubated with enzyme for 30 mins followed by substrate addition and measured every 2.5 mins for 30 mins by Amplex-Red oxidation assay; conditions: read-out: pIC50 (converted)
T3 sequence (Q9Y4K0 whole entry): T1 sequence (whole entry)
Summary of the method: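 LOXL2 enzyme preincubated with compound for 30 min at 37 °C, then Amplex Red (120 µM) / HRP (1.5 U/mL) mix containing 5 mM putrescine added. Buffer: 1.2 M urea, 50 mM sodium borate, pH 8.2. H2O2 fluorescence (ex 565/em 590) read every 2.5 min for 30 min at 37 °C; BAPN 100 µM as positive control; n≥2.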

[9] = molecular target: T1, Lysyl oxidase homolog 2 (Homo sapiens); assay: as §1, with “cells assessed as recovery of enzyme activity” for “cells”; format: cell-based; set-up: scale not given: the % may be the effect or the level left
Protein-lysine 6-oxidase = molecular target: T4, Protein-lysine 6-oxidase (Bos taurus, UniProt P33072); assay: Inhibition of LOX in bovine aorta using putrescine as substrate preincubated with enzyme for 30 mins followed by substrate addition and measured every 2.5 mins for 30 mins by Amplex-Red oxidation assay; format: tissue-based; conditions: read-out: pIC50 (converted)
T4 sequence (P33072 whole entry): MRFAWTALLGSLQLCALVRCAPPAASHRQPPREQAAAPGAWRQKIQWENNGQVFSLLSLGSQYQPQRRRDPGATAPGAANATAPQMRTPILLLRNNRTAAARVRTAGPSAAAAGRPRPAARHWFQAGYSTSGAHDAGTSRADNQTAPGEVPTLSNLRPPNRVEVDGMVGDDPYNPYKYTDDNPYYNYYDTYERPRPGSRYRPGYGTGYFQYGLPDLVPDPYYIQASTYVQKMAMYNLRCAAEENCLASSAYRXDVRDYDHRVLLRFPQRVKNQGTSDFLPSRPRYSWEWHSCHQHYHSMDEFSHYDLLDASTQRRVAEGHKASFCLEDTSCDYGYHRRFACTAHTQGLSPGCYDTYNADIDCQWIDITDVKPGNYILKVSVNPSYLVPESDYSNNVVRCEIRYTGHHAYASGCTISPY
Summary of the method: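 LOX extracted from calf aorta after PBS washing with 4 M urea/50 mM borate pH 8.2, concentrated on 10 kDa filters into 1.2 M urea/borate with protease inhibitors. Preincubated 30 min at 37 °C with compound, then Amplex Red/HRP with 10 mM putrescine; fluorescence read every 2.5 min for 30 min.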

Lysyl oxidase homolog 2 [10] = molecular target: T3, Lysyl oxidase homolog 2; assay: Substrate activity at recombinant human C-terminal His-tagged […] (1-774 residues) expressed in mouse myeloma cells assessed as oxidative turnover at 30 uM measured after 30 mins by horseradish peroxidase-coupled amplex red reagent-based fluorescence assay relative to DMSO; format: ADME, cell-based; conditions: 0.5 h
Summary of the method: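 LOXL2 incubated with compound, no substrate present. Hydrogen peroxide generation read by Amplex Red/HRP fluorescence (ex 565, em 590 nm). Oxidative turnover at 30 min expressed relative to DMSO.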

[11] = Substrate activity at AOC4 in dog serum assessed as compound oxidation by measuring oxidative turnover at 30 uM measured for 40 mins by horseradish peroxidase-coupled amplex red reagent-based fluorometric assay relative to DMSO; format: ADME, cell-free, Canis lupus familiaris; summary of the method: as §2

SMILES: Cc1c(-c2cccc(S(=O)(=O)N(C)C)c2)c2cc(C(=O)O)ccc2n1C/C(F)=C/CN
- inhibition [1]: Active
- inhibition (Homo sapiens): > 50%
- IC50 ratio [2]: > 300
- inhibition [3]: Dose-dependent effect
- Kinact [4]: 0.89 min⁻¹
- Imax [5]: > 80%
- inhibition [6]: Active

SMILES: Cc1c(-c2cccc(S(=O)(=O)N(C)C)c2)c2cc(C(=O)O)ccc2n1C/C=C/CN.Cl
- fold change (FC) [7]: 1
- IC50 (Lysyl oxidase homolog 2 [8]): 794 nM
- Activity [9]: 75%
- IC50 (Protein-lysine 6-oxidase): 3.16 µM
- fold change (FC) (Lysyl oxidase homolog 2 [10]): 6
- fold change (FC) [11]: 1.3
